Experimental data as given in ChEMBL document CHEMBL4689842, “EUbOPEN Chemogenomics Library wave 1” (2021).
Several values for one entry are separate records, joined by “and”; a condition that tells them apart may be missing. Identical values can stand only once.

Tested on: Fibroblast
Assay: Multiplex assay against human fibroblast
Format: toxicity, cell-based
How it was run: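 Four dyes were applied at seeding to live cells: Hoechst33342, BioTracker Green Microtubule Cytoskeleton Dye, MitoTracker Red and Annexin V Alexa Fluor 680. Imaging after compound addition used a CQ1 microscope at 37°C and 5% CO2. CellPathfinder machine-learning gating then sorted cells into Hoechst high-intensity objects or normal cells, normal cells into healthy, pyknosed or fragmented nuclei, and pyknosed cells into mitotic or apoptotic, with tubulin, mitochondrial-mass and membrane-permeability phenotypes given as per cents of healthy-nucleus cells.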

[1] = 12 h, 1 µM, compound concentration 1 uM, replicate 1
[2] = 12 h, 1 µM, compound concentration 1 uM, replicate 2
[3] = 12 h, 10 µM, compound concentration 10 uM, replicate 1
[4] = 12 h, 10 µM, compound concentration 10 uM, replicate 2
[5] = 24 h, 1 µM, compound concentration 1 uM, replicate 1
[6] = 24 h, 1 µM, compound concentration 1 uM, replicate 2
[7] = 24 h, 10 µM, compound concentration 10 uM, replicate 1
[8] = 24 h, 10 µM, compound concentration 10 uM, replicate 2
[9] = 48 h, 10 µM, compound concentration 10 uM, replicate 1
[10] = 48 h, 10 µM, compound concentration 10 uM, replicate 2

SMILES: COc1cc2nccc(Oc3ccc(NC(=O)Nc4cc(C)on4)c(Cl)c3)c2cc1OC.O
- Population Apoptotic (%) [1]: 66% and 58%
- Population Fragmented Nuclei (%) [1]: 38% and 29%
- Population Healthy Nuclei (%) [1]: 45% and 54%
- Population Hoechst High Intensity Objects (%) [1]: 11% and 12%
- Population Membrane Permeable-Phenotype (%) [1]: 10% and 8%
- Population Mitochondria Different-Phenotype (%) [1]: 10%
- Population Mitotic Cells (%) [1]: 33% and 41%
- Population Normal (%) [1]: 88% and 87%
- Population Pyknosed Nuclei (%) [1]: 16%
- Population Tubulin-Different-Phenotype (%) [1]: 13%
- Total Cell Count [1]: 229 and 203
- Population Apoptotic (%) [2]: 40% and 50%
- Population Fragmented Nuclei (%) [2]: 63% and 48%
- Population Healthy Nuclei (%) [2]: 28% and 18%
- Population Hoechst High Intensity Objects (%) [2]: 33% and 40%
- Population Membrane Permeable-Phenotype (%) [2]: 27% and 28%
- Population Mitotic Cells (%) [2]: 60% and 50%
- Population Normal (%) [2]: 66% and 59%
- Population Tubulin-Different-Phenotype (%) [2]: 38% and 57%
- Total Cell Count [2]: 95 and 62
- Population Apoptotic (%) [3]: 47%
- Population Fragmented Nuclei (%) [3]: 30%
- Population Healthy Nuclei (%) [3]: 31%
- Population Hoechst High Intensity Objects (%) [3]: 13%
- Population Membrane Permeable-Phenotype (%) [3]: 17%
- Population Mitochondria Different-Phenotype (%) [3]: 31%
- Population Mitotic Cells (%) [3]: 52%
- Population Normal (%) [3]: 86%
- Population Pyknosed Nuclei (%) [3]: 37%
- Population Tubulin-Different-Phenotype (%) [3]: 77%
- Total Cell Count [3]: 163
- Population Apoptotic (%) [4]: 71%
- Population Fragmented Nuclei (%) [4]: 11%
- Population Healthy Nuclei (%) [4]: 75%
- Population Hoechst High Intensity Objects (%) [4]: 3%
- Population Membrane Permeable-Phenotype (%) [4]: 36%
- Population Mitochondria Different-Phenotype (%) [4]: 97%
- Population Mitotic Cells (%) [4]: 28%
- Population Normal (%) [4]: 96%
- Population Pyknosed Nuclei (%) [4]: 12%
- Population Tubulin-Different-Phenotype (%) [4]: 97%
- Total Cell Count [4]: 58
- Population Apoptotic (%) [5]: 76% and 68%
- Population Fragmented Nuclei (%) [5]: 41% and 26%
- Population Healthy Nuclei (%) [5]: 39% and 59%
- Population Hoechst High Intensity Objects (%) [5]: 15% and 11%
- Population Membrane Permeable-Phenotype (%) [5]: 3% and 0%
- Population Mitochondria Different-Phenotype (%) [5]: 42%
- Population Mitotic Cells (%) [5]: 23% and 32%
- Population Normal (%) [5]: 84% and 88%
- Population Pyknosed Nuclei (%) [5]: 19% and 14%
- Total Cell Count [5]: 231 and 198
- Population Apoptotic (%) [6]: 25%
- Population Fragmented Nuclei (%) [6]: 58% and 53%
- Population Healthy Nuclei (%) [6]: 34% and 19%
- Population Hoechst High Intensity Objects (%) [6]: 35% and 29%
- Population Membrane Permeable-Phenotype (%) [6]: 10% and 22%
- Population Mitotic Cells (%) [6]: 75%
- Population Normal (%) [6]: 64% and 70%
- Total Cell Count [6]: 85 and 67
- Population Apoptotic (%) [7]: 57%
- Population Fragmented Nuclei (%) [7]: 29%
- Population Healthy Nuclei (%) [7]: 40%
- Population Hoechst High Intensity Objects (%) [7]: 19%
- Population Membrane Permeable-Phenotype (%) [7]: 11%
- Population Mitochondria Different-Phenotype (%) [7]: 53%
- Population Mitotic Cells (%) [7]: 42%
- Population Normal (%) [7]: 80%
- Population Pyknosed Nuclei (%) [7]: 29%
- Population Tubulin-Different-Phenotype (%) [7]: 86%
- Total Cell Count [7]: 158
- Population Apoptotic (%) [8]: 92%
- Population Fragmented Nuclei (%) [8]: 16%
- Population Healthy Nuclei (%) [8]: 60%
- Population Hoechst High Intensity Objects (%) [8]: 3%
- Population Membrane Permeable-Phenotype (%) [8]: 67%
- Population Mitochondria Different-Phenotype (%) [8]: 100%
- Population Mitotic Cells (%) [8]: 7%
- Population Normal (%) [8]: 96%
- Population Pyknosed Nuclei (%) [8]: 23%
- Population Tubulin-Different-Phenotype (%) [8]: 97%
- Total Cell Count [8]: 58
- Population Apoptotic (%) [9]: 76%
- Population Fragmented Nuclei (%) [9]: 33%
- Population Healthy Nuclei (%) [9]: 47%
- Population Hoechst High Intensity Objects (%) [9]: 22%
- Population Membrane Permeable-Phenotype (%) [9]: 10%
- Population Mitochondria Different-Phenotype (%) [9]: 60%
- Population Mitotic Cells (%) [9]: 23%
- Population Normal (%) [9]: 77%
- Population Pyknosed Nuclei (%) [9]: 18%
- Population Tubulin-Different-Phenotype (%) [9]: 83%
- Total Cell Count [9]: 148
- Population Apoptotic (%) [10]: 62%
- Population Fragmented Nuclei (%) [10]: 36%
- Population Healthy Nuclei (%) [10]: 54%
- Population Hoechst High Intensity Objects (%) [10]: 10%
- Population Membrane Permeable-Phenotype (%) [10]: 0%
- Population Mitochondria Different-Phenotype (%) [10]: 75%
- Population Mitotic Cells (%) [10]: 37%
- Population Normal (%) [10]: 89%
- Population Pyknosed Nuclei (%) [10]: 9%
- Population Tubulin-Different-Phenotype (%) [10]: 95%
- Total Cell Count [10]: 98
